Where a SMILES comes first, the peptide text is derived from it. [ ]: non-standard residue; d: D form.
Tests used:
[1] = tested on: Klebsiella pneumoniae mature biofilms; experiment: Flow cell biofilm assay with confocal microscopy; assay type: cell-based; conditions: top FIC combination, added at day 2
Method in brief: (§1)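 Biofilms grown at 37°C in BM2 glucose minimal medium in flow chambers (1 × 4 × 40 mm channels) for 72 h. Test compound, antibiotic or both were added to the flow-through medium at day 2 of biofilm formation. Combination levels were taken from checkerboard FIC results, with peptide levels lowered in some cases. Cells were stained with LIVE/DEAD BacLight and imaged by confocal microscopy with 3D reconstruction.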

[2] = tested on: A. baumannii mature biofilms; experiment: Flow cell biofilm assay with confocal microscopy; assay type: cell-based, Acinetobacter baumannii; conditions: 0.8 μg/ml DJK-5 with tobramycin, added at day 2
Method in brief: as §1

G. mellonella = G. mellonella survival assay, uninfected; conditions: in vivo
[3] = tested on: P. aeruginosa PA14 biofilms; experiment: Flow cell biofilm assay with confocal microscopy; assay type: cell-based, Pseudomonas aeruginosa
Method in brief: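 P. aeruginosa PA14 biofilms grown at 37°C in BM2 glucose minimal medium in flow chambers (1 × 4 × 40 mm channels). […] For eradication, test compound was first added after 2 days of growth. Cells were stained with LIVE/DEAD BacLight and imaged by confocal microscopy.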

E. coli mature biofilms = experiment: Flow cell biofilm assay with confocal microscopy; assay type: cell-based, Escherichia coli; conditions: top FIC combination, added at day 2
Method in brief: as §1

P. aeruginosa PAO1 = experiment: C. elegans survival assay, infected; assay type: in vivo, Caenorhabditis elegans; conditions: peptide 20 μg/ml, 25°C, average ± SD, n ≥ 12
[4] = tested on: S. enterica mature biofilms; experiment: Flow cell biofilm assay with confocal microscopy; assay type: cell-based, Salmonella enterica; conditions: top FIC combination, added at day 2
Method in brief: as §1

P. aeruginosa = conditions: free swimming (planktonic) cells; ref Overhage et al, 2008; cited from earlier work
P. aeruginosa biofilm = conditions: relative to MIC; ref Overhage et al, 2008; cited from earlier work

| Compound | eradication of 2-day-old biofilms, combination with ciprofloxacin [1] | eradication of 2-day-old biofilms, combination with tobramycin [2] | G. mellonella survival (%) 24h No infection (G. mellonella) | G. mellonella survival (%) 48h No infection (G. mellonella) | biofilm inhibition in flow cells, combination with ciprofloxacin ([3]; 0.1 μg/ml of DJK-5 with 0.04 μg/ml of ciprofloxacin, added at day 0, 3 days) | eradication of 2-day-old biofilms, combination with ciprofloxacin ([3]; top FIC combination, added at day 2, P. aeruginosa PA14) | eradication of 2-day-old biofilms, combination with ceftazidime (E. coli mature biofilms) | C. elegans survival (%) 24h P. aeruginosa PAO1 (P. aeruginosa PAO1; 24 h post infection) | C. elegans survival (%) 48h post infection P. aeruginosa PAO1 (P. aeruginosa PAO1; 48 h post infection) | eradication of 2-day-old biofilms, combination with ceftazidime [4] | MIC (P. aeruginosa) | concentration active against P. aeruginosa biofilms (P. aeruginosa biofilm) |
| --- | --- | --- | --- | --- | --- | --- | --- | --- | --- | --- | --- | --- |
| CC[C@@H](C)[C@@H](NC(=O)[C@@H](C)NC(=O)[C@@H](CCCNC(=N)N)NC(=O)[C@@H](Cc1c[nH]c2ccccc12)NC(=O)[C@@H](CCC(N)=O)NC(=O)[C@H](N)C(C)C)C(=O)N[C@H](CCCNC(=N)N)C(=O)N[C@@H](C(=O)N[C@H](CCCNC(=N)N)C(=O)N[C@@H](C(=O)N[C@@H](C(=O)N[C@H](CCCNC(=N)N)C(N)=O)[C@H](C)CC)C(C)C)C(C)C [DJK5] (H-[dV][dQ][dW][dR][dA][dI][dR][dV][dR][dV][dI][dR]-NH2; N-terminus and C-terminus assumed) | eradication | eradication | 100 ± 0% | 100 ± 0% | complete biofilm inhibition | much more limited dispersal but triggered cell death in remaining cells | not synergistic | 99 ± 2 % | 96 ± 4 % | eradication |  |  |
| LL-37: the human peptide LL-37, cationic host defense peptide |  |  |  |  |  |  |  |  |  |  | > 64 µg/mL | one sixteenth the MIC |

From PMC4362967 (Chemistry & biology, 2015)
